Laboratory results as given in ChEMBL document CHEMBL3612005, “Discovery of N-aryl-naphthylamines as in vitro inhibitors of the interaction between HIV integrase and the cofactor LEDGF/p75” (Eur J Med Chem, 2015).
Active and inactive are the calls of the source. No cut-off for these calls is given here.

Assays:
[1] = Cytotoxicity against human MT4 cells assessed as reduction in cell viability by MTT assay; assay type: cell-based
Method in brief: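 Uninfected MT-4 cells exposed to five-fold serial dilutions of compound; viability measured by MTT reduction to formazan, read spectrophotometrically; CC50 = concentration killing 50% of cells.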

[2] = test system: Human immunodeficiency virus 1; assay: Antiviral activity against HIV1 3B infected in human MT4 cells assessed as protection against virus-induced cytopathic effect by MTT assay; assay type: functional, organism-based; settings: Human immunodeficiency virus 1, 3B
Method in brief: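 MT-4 cells infected with 100–300 CCID50 of HIV-1 IIIB (virus titred in MT-4 cells) with five-fold serial dilutions of compound; protection from viral cytopathic effect read by MTT reduction to formazan, measured spectrophotometrically; EC50 = concentration giving 50% protection.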

[3] = species on record: Homo sapiens; assay: Inhibition of FLAG-tagged GST (unknown origin) at 100 uM by emission quenching AlphaScreen assay relative to control
Method in brief: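 Emission-quench counter-screen: FLAG-tagged GST (500 nM final) replaces integrase and LEDGF/p75, otherwise run as the AlphaScreen interaction assay (Ni-chelate donor and anti-FLAG acceptor beads, 20 µg/mL each, 1 h at 30 °C; Tris-HCl pH 7.4 buffer). Compound tested at 100 µM; percent inhibition of signal.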

[4] = biological target: Human immunodeficiency virus type 1 integrase (Human immunodeficiency virus 1) (UniProt Q7ZJM1); assay: Binding affinity to His6-tagged recombinant HIV1 Integrase assessed as inhibition of protein interaction with 3xFLAG-tagged LEDGF/p75 at 100 uM preincubated for 30 mins followed by 3xFLAG-tagged LEDGF/p75 addition measured after 60 mins by AlphaScreen assay relative to control
Method in brief: (§1)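 His6-integrase (300 nM final) preincubated with compound 30 min at 4 °C, then FLAG-LEDGF/p75 (300 nM final) added for 60 min at 4 °C; Ni-chelate donor and anti-FLAG acceptor beads (20 µg/mL each) added, 1 h at 30 °C, light-protected. Buffer: 25 mM Tris-HCl pH 7.4, 150 mM NaCl, 1 mM MgCl2, 0.01% Tween-20, 0.1% BSA. Single-point screen at 100 µM; IC50 determined where inhibition exceeded 50%.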

[5] = biological target: Human immunodeficiency virus type 1 integrase (Human immunodeficiency virus 1, UniProt Q7ZJM1); assay: Binding affinity to His6-tagged recombinant HIV1 Integrase assessed as inhibition of protein interaction with 3xFLAG-tagged LEDGF/p75 preincubated for 30 mins followed by 3xFLAG-tagged LEDGF/p75 addition measured after 60 mins by AlphaScreen assay; method in brief: as §1
Chain of Human immunodeficiency virus type 1 integrase (Q7ZJM1 whole entry): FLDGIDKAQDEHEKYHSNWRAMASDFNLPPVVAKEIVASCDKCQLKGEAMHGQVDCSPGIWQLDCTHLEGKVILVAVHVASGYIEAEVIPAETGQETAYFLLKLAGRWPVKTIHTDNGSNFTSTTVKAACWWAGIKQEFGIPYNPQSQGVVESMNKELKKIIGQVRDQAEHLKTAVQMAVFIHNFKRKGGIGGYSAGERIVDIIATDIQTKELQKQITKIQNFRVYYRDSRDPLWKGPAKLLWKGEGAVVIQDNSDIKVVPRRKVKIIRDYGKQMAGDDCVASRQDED

Chain of Human immunodeficiency virus type 1 integrase (Human immunodeficiency virus 1) (Q7ZJM1 as listed by the source): as the sequence (Q7ZJM1 whole entry) above

SMILES	CC50 [1]	EC50 [2]	inhibition [3]	inhibition [4]	IC50 [5]
COc1ccc2ccccc2c1Nc1c(OC)ccc2ccccc12	3.41 µM	> 3.41 µM	74%	100%	13.8 µM
COc1c(Nc2ccc(I)cc2)ccc2ccccc12				inactive	
COc1ccc(Nc2ccccc2)c2ccccc12				inactive	
Oc1ccc(Sc2ccc(O)c3ccccc23)cc1				38%	
CSc1ccc(Nc2ccc(F)c3ccccc23)cc1				inactive	
O=C(O)c1ccc(Nc2cccc3ccccc23)cc1				39%	
COc1ccc(Nc2ccc(OC)c3ccccc23)cc1				57%	
CC(=O)c1cn(Cc2ccc(C(=O)O)cc2)c2ccccc2c1=O				inactive	
COC(=O)c1ccc(Nc2ccc3ccccc3c2O)cc1				58%	
COC(=O)c1ccc(Cn2ccc(=O)c3ccccc32)cc1				25%	
O=S(=O)(c1ccc(O)cc1)c1ccc(O)c2ccccc12				30%	
O=C(O)c1ccc(Nc2ccc3ccccc3c2O)cc1	23.7 µM	> 23.7 µM		66%	70.1 µM
O=C(O)c1ccccc1Nc1c(O)ccc2ccccc12				56%	
O=C(O)c1ccc(Cn2cc(C(=O)O)c(=O)c3ccccc32)cc1				16%	
COc1c(Nc2ccc(C(=O)O)cc2)ccc2ccccc12				inactive	
O=C(O)c1cc(Nc2ccc(O)c3ccccc23)ccc1O	126 µM	> 126 µM	52%	88%	19.1 µM
CCOC(=O)c1cn(Cc2ccc(C(=O)OC)cc2)c2ccccc2c1=O	5.63 µM	> 5.63 µM		60%	> 100 µM
O=C(O)c1ccc(Nc2ccc(O)c3ccccc23)cc1	1.07 µM	> 1.07 µM	16%	95%	2.5 µM
COC(=O)c1ccccc1Nc1c(O)ccc2ccccc12				28%	

SMILES	CC50 [1]	EC50 [2]	inhibition [3]	inhibition [4]	IC50 [5]
COC(=O)c1cc(Nc2ccc(OC)c3ccccc23)ccc1OC			92%	inactive	
COc1ccccc1Nc1ccc(OC)c2ccccc12				inactive	
COc1ccc(Nc2ccc(OC)c3ccccc23)cc1C(=O)O				41%	
COC(=O)c1ccccc1Nc1c(OC)ccc2ccccc12				inactive	
COc1ccc(Nc2ccc(C(=O)O)cc2)c2ccccc12				33%	
Oc1c(Nc2ccccc2)ccc2ccccc12				61%	
COc1c(Nc2ccccc2)ccc2ccccc12				inactive	
Cc1ccc(-c2c(C(OC(C)(C)C)C(=O)O)ccc3sc(C)cc23)cc1 (stereo not given)	96 µM	0.069 µM			0.046 µM
COC(=O)c1ccc(Nc2cccc3ccccc23)cc1	27.5 µM	> 27.5 µM		62%	
COc1ccc(Sc2ccc(OC)c3ccccc23)cc1				inactive	
Fc1ccc(Nc2ccc(F)c3ccccc23)cc1	38.4 µM	> 38.4 µM		63%	> 100 µM
O=C(O)c1ccc(Cn2ccc(=O)c3ccccc32)cc1				inactive	
COc1ccc(I)cc1Nc1ccc(OC)c2ccccc12	12.5 µM	> 12.5 µM		61%	28.9 µM
COC(=O)c1ccc(Nc2ccc(OC)c3ccccc23)cc1			inactive	59%	34.8 µM
COC(=O)c1ccc(Cn2cc(C(C)=O)c(=O)c3ccccc32)cc1				46%	
COc1ccc(S(=O)(=O)c2ccc(OC)c3ccccc23)cc1				inactive	
COC(=O)c1ccc(Nc2ccc(O)c3ccccc23)cc1				49%	
COC(=O)c1ccc(Nc2ccc3ccccc3c2OC)cc1				inactive	
Oc1ccc(Nc2ccc(O)c3ccccc23)cc1			84%	95%	
